Laboratory results: ChEMBL document CHEMBL2029293, “Fluorophosphonylated nucleoside derivatives as new series of thymidine phosphorylase multisubstrate inhibitors” (J Med Chem, 2012)

How the values were obtained:
[1] = Inhibition of thymidine phosphorylase
[2] = target: Thymidine phosphorylase (Escherichia coli K-12) (UniProt P07650); assay: Inhibition of Escherichia coli thymidine phosphorylase at 1 mM incubated for 20 mins at room temperature followed by 5 mins incubation at 90 degC by HPLC analysis
Sequence of Thymidine phosphorylase (Escherichia coli K-12) (P07650 whole entry, looked up): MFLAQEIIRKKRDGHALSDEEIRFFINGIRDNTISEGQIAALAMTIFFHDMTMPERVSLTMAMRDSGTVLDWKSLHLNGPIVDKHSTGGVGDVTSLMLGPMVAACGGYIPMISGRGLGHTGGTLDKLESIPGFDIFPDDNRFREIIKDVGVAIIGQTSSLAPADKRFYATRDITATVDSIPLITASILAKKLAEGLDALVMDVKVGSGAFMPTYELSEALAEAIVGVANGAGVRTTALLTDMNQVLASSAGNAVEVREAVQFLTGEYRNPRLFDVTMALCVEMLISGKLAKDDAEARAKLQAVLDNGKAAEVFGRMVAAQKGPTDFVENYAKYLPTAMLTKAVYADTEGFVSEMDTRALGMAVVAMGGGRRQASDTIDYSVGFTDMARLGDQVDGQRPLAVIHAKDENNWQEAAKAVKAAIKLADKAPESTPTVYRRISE
Method in brief: (§1)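 Enzyme from E. coli, combined with thymidine and orthophosphate in Tris buffer. Phosphonic acid added at 1 mM or 100 μM. Incubated 20 min at room temperature, then 5 min at 90 °C. Thymidine separated from thymine by HPLC and percent inhibition calculated.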

[3] = target: Thymidine phosphorylase (Escherichia coli K-12) (UniProt P07650); assay: Inhibition of Escherichia coli thymidine phosphorylase at 100 uM incubated for 20 mins at room temperature followed by 5 mins incubation at 90 degC by HPLC analysis; method in brief: as §1
[4] = target: Thymidine phosphorylase (Escherichia coli K-12, UniProt P07650); assay: Competitive inhibition of Escherichia coli thymidine phosphorylase incubated for 20 mins at room temperature followed by 5 mins incubation at 90 degC by Lineweaver-Burk plot analysis
Sequence of Thymidine phosphorylase (P07650 whole entry): as the sequence (P07650 whole entry, looked up) above

SMILES	Ki [1]	inhibition [2]	inhibition [3]	Ki [4]
Cc1cn(C[C@@H](CF)OCP(=O)(O)O)c(=O)[nH]c1=O	2 µM			
Cc1cn(CCCC(F)(F)P(=O)(O)O)c(=O)[nH]c1=O		51%	4%	
Cc1cn(CCCCC(F)(F)P(=O)(O)O)c(=O)[nH]c1=O		68%	15%	
Cc1cn(CCCCCCCCC(F)(F)P(=O)(O)O)c(=O)[nH]c1=O		85%	55%	
O=c1ccn(CCCCC(F)(F)P(=O)(O)O)c(=O)[nH]1		44%	15%	
Nc1[nH]c(=O)[nH]c(=O)c1Br		100%	71%	
O=c1ccn(Cc2cn(CCCCC(F)(F)P(=O)(O)O)nn2)c(=O)[nH]1		79%	22%	
Cc1cn(CCCCCCSCCCCC(F)(F)P(=O)(O)O)c(=O)[nH]c1=O		86%	38%	
Cc1cn(C[C@@H](C)OCP(=O)(O)O)c(=O)[nH]c1=O	2 µM			
O=P(O)(O)C(F)(F)CCCCn1cc(Cn2cnc3c(O)ncnc32)nn1		76%	35%	
O=P(O)(O)C(F)(F)CCCCn1cnc2c(O)ncnc21		25%	9%	
Cc1cn(CCCCCCCCP(=O)(O)O)c(=O)[nH]c1=O			15%	
Cc1cn(C[C@@H](CO)OCP(=O)(O)O)c(=O)[nH]c1=O	2 µM			
Cc1cn(CCCSCCCCC(F)(F)P(=O)(O)O)c(=O)[nH]c1=O		90%	43%	
O=P(O)(O)CCCCCCCCn1ccc2c(O)nc(O)nc21	54 µM			54 µM
O=P(O)(O)C(F)(F)CCCn1cc(Cn2cnc3c(O)ncnc32)nn1		69%	29%	

SMILES	Ki [1]	inhibition [2]	inhibition [3]	Ki [4]
Cc1cn(Cc2cn(CC(F)(F)P(=O)(O)O)nn2)c(=O)[nH]c1=O		29%	9%	
Nc1nc(O)c2ncn(CCCCC(F)(F)P(=O)(O)O)c2n1		74%	34%	
Nc1nc(O)c2ncn(CCCC(F)(F)P(=O)(O)O)c2n1		25%	4%	
Cc1cn(CCCCP(=O)(O)O)c(=O)[nH]c1=O		23%	0%	
Cc1cn(Cc2cn(CCCC(F)(F)P(=O)(O)O)nn2)c(=O)[nH]c1=O		79%	36%	
Cc1cn(CC(I)CC(F)(F)P(=O)(O)O)c(=O)[nH]c1=O (centres undefined)		95%	52%	
O=c1[nH]c(=O)n(CCCCC(F)(F)P(=O)(O)O)cc1Br		61%	20%	
Cc1cn(CCCCCCCCCC(F)(F)P(=O)(O)O)c(=O)[nH]c1=O		86%	55%	
Cc1cn(CCCCSCCCCC(F)(F)P(=O)(O)O)c(=O)[nH]c1=O		78%	40%	
Cc1cn(CCCCCCCCCCCC(F)(F)P(=O)(O)O)c(=O)[nH]c1=O		88%	56%	
Nc1nc(O)c2ncn(Cc3cn(CCCCC(F)(F)P(=O)(O)O)nn3)c2n1		76%	35%	
Cc1cn(CCSCCCCC(F)(F)P(=O)(O)O)c(=O)[nH]c1=O		36%	0%	
Cc1cn(Cc2cn(CCCCC(F)(F)P(=O)(O)O)nn2)c(=O)[nH]c1=O		90%	68%	58 µM
Nc1c(Br)c(=O)[nH]c(=O)n1CCCCCCCCP(=O)(O)O	142 µM		64%	142 µM
N=C1CCCN1Cc1[nH]c(=O)[nH]c(=O)c1Cl [TIPIRACIL]	0.035 µM			
